Measurements as given in article PMC7583042 (Free radical biology & medicine, 2019).
Where “and” joins values, the source holds several entries; their conditions need not be identical. Identical values can stand only once. Entries after “also recorded” stand apart in the source; their conditions may differ. Like-named read-outs stand apart in the source and are kept apart here.

Assays:
[1] = target: T1, SmTGR WT (Schistosoma mansoni, UniProt Q962Y6); assay: biochemical; assay type: biochemical
[2] = target: T2, human GR (Homo sapiens, UniProt P00390); assay: biochemical; assay type: biochemical; details: for inhibition of Human GR @ 2 mM: 2 mM compound; for Apparent IC50 Human GR: 15 min preincubation with NADPH
T2 sequence (P00390 1-479 isoform P00390-2): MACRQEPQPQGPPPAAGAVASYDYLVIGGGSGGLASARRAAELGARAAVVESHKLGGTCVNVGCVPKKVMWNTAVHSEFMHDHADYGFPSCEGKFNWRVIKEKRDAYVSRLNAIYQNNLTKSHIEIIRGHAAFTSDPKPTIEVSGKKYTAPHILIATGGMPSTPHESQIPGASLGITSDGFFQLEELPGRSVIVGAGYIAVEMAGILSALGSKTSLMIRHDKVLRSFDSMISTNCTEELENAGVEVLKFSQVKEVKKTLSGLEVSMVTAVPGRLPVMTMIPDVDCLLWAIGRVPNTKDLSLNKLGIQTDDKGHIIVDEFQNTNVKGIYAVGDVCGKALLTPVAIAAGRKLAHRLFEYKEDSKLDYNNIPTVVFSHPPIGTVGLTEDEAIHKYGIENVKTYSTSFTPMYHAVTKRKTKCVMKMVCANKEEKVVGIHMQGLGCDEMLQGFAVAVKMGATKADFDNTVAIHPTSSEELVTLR

[3] = target: SmTGR-U597C (Schistosoma mansoni, UniProt Q962Y6); assay: biochemical
[4] = system: SmTGR-U597C; assay: biochemical; details: 15 min
[5] = target: SmTGR WT (Schistosoma mansoni, UniProt Q962Y6, X597U); assay type: biochemical; details: global fitting of time dependent inactivation
[6] = target: T3, SmTGR-E330A/D334A (Schistosoma mansoni, UniProt Q962Y6, D334A/E330A); assay: Time dependent inactivation of SmTGR-E330A/D334A; assay type: biochemical; details: global fitting of time dependent inactivation
[7] = system: Adult S. mansoni; assay: Ex vivo cultured adult worm survival; assay type: cell-based, Schistosoma mansoni; details: ex vivo culture
How it was run: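 Adult worms were isolated from infected mice and held 24 h in RPMI with 10% fetal calf serum, 10 mM glutamine and 1× penicillin/streptomycin. Test compound was then added to the medium at 10 or 50 μM. Worms were observed daily and scored dead when no movement was seen after several minutes' observation. Percentage dead is reported at 144 h.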

[8] = oQM-thiol adduct formation with Cys and GSH followed by RP-HPLC/MS; assay type: physicochemical; details: pH 7.4, ambient temperature
How it was run: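 Test compound (1 mM) was incubated alone or with 1 mM Cys and GSH in 5 mM sodium phosphate, pH 7.4 (also pH 8.3), at ambient temperature. Aliquots were injected at time intervals onto C18 RP-HPLC, eluting with a 0–100% acetonitrile gradient in 0.1% formic acid. Peaks were identified by ESI-MS and CID MS/MS (−4.0 kV, m/z 125–2,000, 260 °C capillary).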

[9] = system: Rat TrxR; details: ref bioassay AID 588453, cited from earlier work; for IC50: read-out: Apparent IC50 Rat TrxR
[10] = target: human glutathione S-transferase Ω−1 (GSTO1); details: ref bioassay AID 66188991; cited from earlier work
[11] = pKa of the amine named in the cell; source not stated; cited from earlier work
[12] = system: Larval S. mansoni; assay: Ex vivo cultured larval worm survival; assay type: cell-based, Schistosoma mansoni; details: ex vivo culture
How it was run: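 Schistosomula were made by mechanical transformation of cercariae shed from infected Biomphalaria glabrata, then isolated on a Percoll gradient. They were cultured 24 h in M-199 with 10% fetal calf serum before test compound was added at 10 μM. Daily observation scored larvae dead when motionless for several minutes. Percentage dead is reported at 120 h.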

[13] = target: T3, SmTGR-E330A/D334A; assay: SmTGR-E330A/D334A mutant inhibition, DTNB assay; assay type: biochemical
[14] = system: SmTGR WT; assay type: biochemical, Schistosoma mansoni
[15] = target: T1, SmTGR WT; assay: NADPH oxidase activity of inhibited enzyme; assay type: biochemical; details: 50 μM inhibitor, 30 min, pyrogallol red
[16] = read-out: Apparent IC50 TGR, 15 min preincubation, NADPH present
[17] = read-out: IC50 (Table 2), SmTGR value repeated in Table 2

Row | Compound | Adult S. mansoni (144 h) 10 μM, worms dead [7] [% dead] | Adult S. mansoni (144 h) 50 μM, worms dead [7] [% dead] | IC50 [9] | Apparent IC50 GSTO1 [10] | pka of the leaving group upon oQM formation [11] | IC50 [1, 16] [µM] | Apparent IC50 Rat TrxR [9] | Apparent IC50 Human GR [2] | other results
1 | Oc1ccc2ccccc2c1CN1CCOCC1 [Compound 1, 1-(Morpholin-4-ylmethyl)-2-naphthol] | 8 | 13 | 10 µM | not detected; also recorded: inactive | 8.3 (morpholine) | – | – | – | IC50 [1]: 0.61 ± 0.09 µM; IC50 [2]: 71 ± 11.7 µM; IC50 [3]: 100 µM; fold higher apparent IC50 for SmTGR-U597C than for WT [4]: 200 fold; second order rate constant for inhibition of SmTGR WT [5]: 1830 M⁻¹ s⁻¹; second order rate constant for inhibition of SmTGR E330/D334 [6]: 1300 M⁻¹ s⁻¹; time to generate comparable amounts of oQM-thiol adduct [8]: 1 h
2 | CCOC(=O)N1CCN(Cc2c(O)ccc3ccccc23)CC1 [Compound 2] | – | 5 | 12.6 µM | inactive | – | 0.65 ± 0.12 | – | – | IC50 [1, 17]: 0.65 ± 0.12 µM; inhibition of Human GR @ 2 mM [2]: 35% inhibition @ 2 mM
3 | CN(Cc1ccccc1)Cc1c(O)ccc2ccccc12 [Compound 3] | 0 | 24 | – | inactive | – | 0.84 ± 0.03 | inactive | – | IC50 [1, 17]: 0.84 ± 0.03 µM; inhibition of Human GR @ 2 mM [2]: 20% inhibition @ 2 mM; Larval S. mansoni (120 h) 10 μM, worms dead [12]: 19% dead
4 | CN(C)Cc1c(O)ccc2ccccc12 [Compound 4, 1-[(Dimethylamino)methyl]-2-naphthol] | 0 | – | 31 µM and 31.6 µM | not detected; also recorded: inactive | 11 (dimethylamine) | – | – | – | IC50 [1]: 11.2 ± 1.9 µM; inhibition of SmTGR WT at pH 6.4 ([1]; pH 6.4, data not shown): low micromolar range; IC50 [2]: 1830 µM; IC50 [13]: 44 ± 4.9 µM; fold higher inhibitor concentration needed for E330A/D334A than for WT ([13]; same degree of inhibition): 4 fold; IC50 [3]: 2000 µM; fold higher apparent IC50 for SmTGR-U597C than for WT [4]: 200 fold; second order rate constant for inhibition of SmTGR WT [5]: 45.8 M⁻¹ s⁻¹; difference in inhibition rate between WT and E330A/D334A ([14]; compound at 2 μM): about 360 fold; WT inhibited faster than E330A/D334A ([14]; compound at 20 μM): 3 times; second order rate constant for inhibition of SmTGR E330/D334 [6]: 14.7 M⁻¹ s⁻¹; induction of NADPH oxidase activity in the inhibited WT enzyme [15]: able to induce; time to generate comparable amounts of oQM-thiol adduct [8]: 24 h
5 | Oc1ccc2ccccc2c1CN1CC=C(c2ccccc2)CC1 [Compound 5] | – | – | – | inactive | – | 11.9 ± 3.57 | inactive | inactive | –
6 | Oc1ccc2ccccc2c1CN1CCCC1 [Compound 6] | – | 0 | – | inactive | 11.2 (pyrolidine) | 28.8 ± 5.37 | inactive | inactive | –
7 | Oc1ccc2ccccc2c1CN1CCCCC1 [Compound 7] | – | – | – | – | 11.2 (piperidine) | 57.6 ± 4.57 | inactive | inactive | –
